Test results published in ChEMBL document CHEMBL1158519, “Syntheses and antibacterial activity studies of new oxazolidinones from nitroso Diels-Alder chemistry” (2010).

Tests used:
Format in all cases: functional
Settings in all cases: read-out: DIZ
[1] = tested on: Bacillus subtilis; test: Antimicrobial activity against Bacillus subtilis ATCC 6633 at 2 mM after overnight incubation by agar diffusion method
Method in brief: (§1)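 Agar diffusion: 9 mm wells cut in Standard I Nutrient Agar or Mueller Hinton II agar, each loaded with 50 µl of a 2.0 mM compound solution in 1:9 DMSO:MeOH. Ciprofloxacin was run as control at 5 µg/mL in H2O. Plates were incubated at 37 °C for 24 h, and the inhibition zone diameter was read in mm. Zones were flagged as partially clear, unclear with colonies, or faint.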

[2] = tested on: Micrococcus luteus; test: Antimicrobial activity against Micrococcus luteus ATCC 10240 at 2 mM after overnight incubation by agar diffusion method; method in brief: as §1
[3] = tested on: Staphylococcus aureus; test: Antimicrobial activity against wild type Staphylococcus aureus SG 511 at 2 mM after overnight incubation by agar diffusion method; method in brief: as §1
[4] = tested on: Enterococcus faecalis; test: Antimicrobial activity against Enterococcus faecalis ATCC 49532 at 2 mM after overnight incubation by agar diffusion method; method in brief: as §1
[5] = tested on: Pseudomonas aeruginosa; test: Antimicrobial activity against wild type Pseudomonas aeruginosa K799 at 2 mM after overnight incubation by agar diffusion method; method in brief: as §1
[6] = tested on: Pseudomonas aeruginosa; test: Antimicrobial activity against Pseudomonas aeruginosa K799/61 mutant at 2 mM after overnight incubation by agar diffusion method
Method in brief: (§2)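 Agar well diffusion: 50 µl of a 2.0 mM solution in 1:9 DMSO:MeOH placed in 9 mm wells cut in nutrient agar or Mueller Hinton II agar; plates incubated 37 °C for 24 h, then inhibition zone diameter measured in mm. Zones scored as clear, partially clear, unclear (many colonies inside) or faint. Ciprofloxacin positive control at 5 µg/mL in water.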

[7] = tested on: Escherichia coli; test: Antimicrobial activity against Escherichia coli ATCC 25922 at 2 mM after overnight incubation by agar diffusion method; method in brief: as §1
[8] = tested on: Mycolicibacterium vaccae; test: Antimicrobial activity against Mycobacterium vaccae IMET 10670 at 2 mM after overnight incubation by agar diffusion method; method in brief: as §1
[9] = tested on: Escherichia coli; test: Antimicrobial activity against Escherichia coli X580 at 2 mM after overnight incubation by agar diffusion method
[10] = tested on: Staphylococcus aureus; test: Antimicrobial activity against methicillin-resistant Staphylococcus aureus 143/93 at 2 mM after overnight incubation by agar diffusion method; method in brief: as §2
[11] = tested on: Enterococcus faecalis; test: Antimicrobial activity against vancomycin-resistant Enterococcus faecalis 1528 at 2 mM after overnight incubation by agar diffusion method; method in brief: as §2

Row | SMILES | zone of inhibition at 2000 µM [1] | zone of inhibition at 2000 µM [2] | zone of inhibition at 2000 µM [3] | zone of inhibition at 2000 µM [4] | zone of inhibition at 2000 µM [5] | zone of inhibition at 2000 µM [6] | zone of inhibition at 2000 µM [7] | zone of inhibition at 2000 µM [8] | zone of inhibition at 2000 µM [9] | zone of inhibition at 2000 µM [10] | zone of inhibition at 2000 µM [11]
1 | O=C1O[C@@H](COC(=O)N2OC3C=CC2C3)CN1c1ccc(N2CC[S+]([O-])CC2)c(F)c1 (some centres not stated) | 21 mm | 22 mm | 18 mm | 19 mm | 0 mm | 11 mm | 0 mm | 35 mm |  |  | 
2 | O=C(NO)OC[C@H]1CN(c2ccc(N3CCSCC3)c(F)c2)C(=O)O1 | 16 mm | 33 mm | 16 mm | 16 mm | 0 mm | 0 mm | 0 mm |  | 20 mm |  | 
3 | O=C(NO)OC[C@H]1CN(c2ccc(N3CCOCC3)c(F)c2)C(=O)O1 | 23 mm | 37 mm | 18 mm | 22 mm | 0 mm | 0 mm | 12 mm |  | 0 mm |  | 
4 | CC(C)(C)OC(=O)N1CCN(c2ccc(N3C[C@H](CO)OC3=O)cc2F)CC1 | 23 mm | 34.5 mm | 24 mm | 21 mm | 0 mm | 10 mm | 0 mm |  |  |  | 
5 | O=C1O[C@@H](CO)CN1c1ccc(N2CCOCC2)c(F)c1 | 26 mm | 38 mm | 23 mm | 21 mm | 0 mm | 11 mm | 0 mm | 43 mm |  |  | 
6 | O=C1O[C@@H](CO)CN1c1ccc(N2CCSCC2)c(F)c1 | 26 mm | 41 mm | 24 mm | 21.5 mm | 0 mm | 11 mm | 0 mm | 43 mm |  |  | 
7 | O=C(N[C@H]1C=C[C@@H](O)C1)OC[C@H]1CN(c2ccc(N3CCOCC3)c(F)c2)C(=O)O1 | 14 mm |  | 15 mm |  |  | 0 mm |  | 18 mm |  | 14 mm | 12 mm
8 | O=C(N[C@H]1C=C[C@@H](O)CC1)OC[C@H]1CN(c2ccc(N3CCOCC3)c(F)c2)C(=O)O1 | 13 mm |  | 14 mm |  |  | 0 mm |  | 0 mm |  | 14 mm | 12 mm
9 | O=C(N[C@H]1C=C[C@@H](O)CC1)OC[C@H]1CN(c2ccc(N3CCSCC3)c(F)c2)C(=O)O1 | 12 mm | 14 mm | 0 mm | 12 mm | 0 mm | 10 mm | 0 mm | 0 mm |  |  | 
10 | CC(C)(C)OC(=O)N1CCN(c2ccc(N3C[C@H](COC(=O)NO)OC3=O)cc2F)CC1 | 22 mm | 33 mm | 17 mm | 20 mm | 0 mm | 0 mm | 12 mm |  | 0 mm |  | 
11 | O=C1O[C@@H](COC(=O)N2OC3C=CC2C3)CN1c1ccc(N2CCOCC2)c(F)c1 (some centres not stated) | 17 mm |  | 15 mm |  |  | 0 mm |  | 30 mm |  | 25 mm | 19 mm
12 | O=C1O[C@@H](COC(=O)N2OC3C=CC2CC3)CN1c1ccc(N2CC[S+]([O-])CC2)c(F)c1 (some centres not stated) | 17 mm | 15 mm | 15 mm | 17 mm | 0 mm | 10 mm | 0 mm | 18 mm |  |  | 
13 | CC(C)(C)OC(=O)N1CCN(c2ccc(N3C[C@H](COC(=O)N[C@H]4C=C[C@@H](O)C4)OC3=O)cc2F)CC1 | 13 mm | 12 mm | 14 mm | 12.5 mm | 0 mm | 10 mm | 0 mm | 12 mm |  |  | 
14 | O=C(N[C@H]1C=C[C@@H](O)C1)OC[C@H]1CN(c2ccc(N3CCSCC3)c(F)c2)C(=O)O1 | 14 mm | 15 mm | 12.5 mm | 12.5 mm | 0 mm | 10 mm | 0 mm | 18 mm |  |  | 
15 | CC(=O)OC[C@H]1CN(c2ccc(N3CCOCC3)c(F)c2)C(=O)O1 | 26.5 mm | 38 mm | 26 mm | 24 mm | 0 mm | 17 mm | 0 mm | 43 mm |  |  | 
16 | CC(C)(C)OC(=O)N1CCN(c2ccc(N3C[C@H](COC(=O)N4OC5C=CC4C5)OC3=O)cc2F)CC1 (some centres not stated) | 12 mm | 16 mm | 13 mm | 19 mm | 14 mm | 0 mm | 0 mm | 19 mm |  | 19 mm | 16 mm
17 | CC(C)(C)OC(=O)N1CCN(c2ccc(N3C[C@H](COC(=O)N4OC5C=CC4CC5)OC3=O)cc2F)CC1 (some centres not stated) | 18 mm |  | 16 mm |  |  | 0 mm |  | 13 mm |  | 14 mm | 12 mm
18 | O=C1O[C@@H](COC(=O)N2OC3C=CC2CC3)CN1c1ccc(N2CCOCC2)c(F)c1 (some centres not stated) | 19 mm |  | 16 mm |  |  | 0 mm |  | 15 mm |  | 18 mm | 16 mm
19 | CC(C)(C)OC(=O)N1CCN(c2ccc(N3C[C@H](COC(=O)N[C@H]4C=C[C@@H](O)CC4)OC3=O)cc2F)CC1 | 0 mm | 0 mm | 0 mm | 12 mm | 0 mm | 12 mm | 0 mm | 0 mm |  |  | 
20 | O=C(O)c1cn(C2CC2)c2cc(N3CCNCC3)c(F)cc2c1=O [CIPROFLOXACIN] | 29.5 mm | 0 mm | 24 mm | 13 mm | 35 mm | 39 mm | 31 mm | 19 mm |  | 0 mm | 15 mm
21 | CC(=O)NC[C@H]1CN(c2ccc(N3CCOCC3)c(F)c2)C(=O)O1 [LINEZOLID] | 31 mm | 38 mm | 27 mm | 25 mm | 0 mm | 10 mm | 0 mm | 42 mm | 0 mm |  | 
